From PubChem BioAssay
Active and inactive are the calls of the source.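 The calls were made as follows, unless noted: active = viability at or below 30% in both replicate assays; inconclusive = viability at or below 30% in just one of the two assays; inactive = the rest.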

How the values were obtained:
[1] = Her2 expression decrease, cell viability multiplex – SKBR3 breast tumor cells, AlphaScreen, ATP viability, primary screen (AID 461;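 active = Her2 level under about 52% in both replicate screens, with viability over 70% of control, limit read from the data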;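 as to Her2 level: lower value means less Her2 protein in the cells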;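 as to viability: percent of carrier control wells set as 100% viability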); conditions: SKBR3 Her2 protein level, 18-24 h, measured here: SKBR3 viability, ATP luminescence, at 10 µM
[2] = biological target: Receptor tyrosine-protein kinase erbB-2 (Homo sapiens) (UniProt P04626); assay: as above; conditions: 18-24 h, at 10 µM, stronger effect = lower value
[3] = reduced viability of SK-BR-3 breast cancer cells – cell-based, 24 h, human, pilot screen (AID 572;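 active = viability at or below 10% of carrier control in both of two separate runs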;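 also: compound exposure lasted between 18 and 24 h rather than exactly 24 h; 100% = carrier-treated control wells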); conditions: SK-BR-3 viability, CellTiter-Glo luminescence, at 10 µM, stronger effect = lower value
[4] = HUVEC growth inhibition – cell-based, human, primary screen (AID 575); conditions: HUVEC proliferation, CellTiter-Glo luminescence, 72 h; at 10 µM; stronger effect = lower value;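 also: 100% = median of untreated cell wells with 0.1% DMSO on each plate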
Summary of the method: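 Timing: 72 h treatment at 37 °C; material: HUVEC primary cells; technique: CellTiter-Glo luminescence measuring cellular ATP; controls: vehicle and MePR control wells; measure: percent of median DMSO-control luminescence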

[5] = H69AR cell proliferation blockers – human, duplicate replicates, primary screen (AID 580;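 active = viability at or under a set limit in both replicates, limit being median viability minus 3 SD, cut at about 48% in these data, passing the limit was not always enough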;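 also: 100% = mean luminescence of untreated wells and 0% = no signal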); conditions: H69AR lung tumor cells viability, ATP luminescence, 72 h; at 10 µM; stronger effect = lower value
[6] = MRP1 drug-resistance reversers in H69AR cells – cell-based, doxorubicin co-treatment, pilot screen (AID 601;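 active = viability loss from added drug above about 55%, and viability with drug at most 40%, in both replicates, limit read from the data, passing the limit was not always enough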); conditions: CellTiter-Glo, 72 h, at 10 µM; for differential viability (reversal): stronger effect = higher value
[7] = yeast transport mutant growth inhibition pilot in 384-well plates, post-Golgi transport modulator project (AID 636; in the data active = inhibition above about 31%); conditions: absorbance 615 nm, about 18 h, stronger effect = higher value
[8] = growth suppression of yeast trafficking mutant, preliminary HTS, modulators of trafficking downstream of Golgi apparatus project, 1536-format plate, OD 615 nm (AID 637; in the data active = inhibition above about 30%); conditions: yeast transport mutant growth, absorbance 615 nm, 18 h; stronger effect = higher value
[9] = H69AR cells + 2 uM doxorubicin, measured here: viability with 2 uM doxorubicin, stronger effect = lower value
[10] = H69AR cells, compound alone cytotoxicity

Chain of Receptor tyrosine-protein kinase erbB-2 (Homo sapiens) (P04626 whole entry, looked up): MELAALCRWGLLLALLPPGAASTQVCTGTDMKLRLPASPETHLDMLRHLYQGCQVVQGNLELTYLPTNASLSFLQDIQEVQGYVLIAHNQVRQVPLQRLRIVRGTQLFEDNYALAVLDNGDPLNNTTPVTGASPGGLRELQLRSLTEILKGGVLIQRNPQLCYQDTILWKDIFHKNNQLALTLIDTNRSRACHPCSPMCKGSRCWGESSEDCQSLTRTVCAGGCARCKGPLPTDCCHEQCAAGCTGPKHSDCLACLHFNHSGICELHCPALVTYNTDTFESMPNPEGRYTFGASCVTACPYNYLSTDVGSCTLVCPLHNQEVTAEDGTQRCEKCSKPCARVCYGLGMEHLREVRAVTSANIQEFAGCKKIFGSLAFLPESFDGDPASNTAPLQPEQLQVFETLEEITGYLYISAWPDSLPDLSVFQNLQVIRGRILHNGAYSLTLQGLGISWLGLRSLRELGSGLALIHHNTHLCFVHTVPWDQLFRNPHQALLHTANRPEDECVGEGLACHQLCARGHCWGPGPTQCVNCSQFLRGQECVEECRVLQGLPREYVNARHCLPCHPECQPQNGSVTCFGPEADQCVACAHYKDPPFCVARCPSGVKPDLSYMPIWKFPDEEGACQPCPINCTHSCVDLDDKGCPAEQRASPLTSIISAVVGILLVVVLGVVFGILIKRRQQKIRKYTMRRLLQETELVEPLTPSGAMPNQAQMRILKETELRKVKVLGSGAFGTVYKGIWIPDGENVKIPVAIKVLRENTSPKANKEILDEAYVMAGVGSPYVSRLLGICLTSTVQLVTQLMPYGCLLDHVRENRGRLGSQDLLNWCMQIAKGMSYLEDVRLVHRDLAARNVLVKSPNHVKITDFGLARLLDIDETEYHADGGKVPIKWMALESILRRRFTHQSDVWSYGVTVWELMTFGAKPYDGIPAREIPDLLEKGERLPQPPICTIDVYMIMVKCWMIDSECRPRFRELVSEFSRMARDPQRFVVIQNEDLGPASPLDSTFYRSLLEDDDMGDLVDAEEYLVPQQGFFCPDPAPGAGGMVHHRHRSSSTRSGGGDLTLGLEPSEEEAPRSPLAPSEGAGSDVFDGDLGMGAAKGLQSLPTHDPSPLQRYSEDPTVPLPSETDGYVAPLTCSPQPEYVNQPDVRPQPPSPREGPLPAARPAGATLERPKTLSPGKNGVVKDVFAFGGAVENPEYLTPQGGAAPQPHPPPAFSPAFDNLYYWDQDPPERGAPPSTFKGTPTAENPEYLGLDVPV

Row | SMILES | viability [1] | Her2 level [2] | viability [3] | viability [4] | viability [5] | differential viability (reversal) ([6]; H69AR cells + 2 uM doxorubicin) | viability [6, 9] | viability [6, 10] | inhibition [7] | inhibition [8]
1 | O=C(CSc1nc(O)c(Cc2ccccc2)c(=O)[nH]1)Nc1ccccc1 | 103% | 97% (inactive) | 103% (inactive) | 106% (inactive) | 86.2% (inactive) | 0.23% (inactive) | 85.9% | 86.2% | -2.08% (inactive) | -2.33% (inactive)
2 | CC1=C(C(=O)NCc2ccccc2)C(c2ccccc2OCC(N)=O)NC(=O)N1 (stereo not given) | 93.5% | 77% (inactive) | 93.5% (inactive) | 89.1% (inactive) | 109% (inactive) | 15.9% (inactive) | 92.9% | 109% | -4.13% (inactive) | 1.43% (inactive)
3 | CCC(=O)c1ccc(OCC(O)CN2CCN(S(=O)(=O)N3CCCCC3)CC2)cc1 (stereo not given) | 91% | 82% (inactive) | 91% (inactive) | 105% (inactive) | 110% (inactive) | 18.1% (inactive) | 92.2% | 110% | -3.33% (inactive) | 3.44% (inactive)
4 | CCC(=O)N1CCCc2cc(S(=O)(=O)N3CCCc4ccccc43)ccc21 | 89.5% | 76.5% (inactive) | 89.5% (inactive) | 87.2% (inactive) | 77.6% (inactive) | -3.92% (inactive) | 81.5% | 77.6% | -2.76% (inactive) | -2.1% (inactive)
5 | CCOc1ccc(-c2nc(C#N)c(N3CCCCCC3)o2)cc1 | 138% | 82% (inactive) | 138% (inactive) | 79.5% (inactive) | 94.7% (inactive) | -0.54% (inactive) | 95.2% | 94.7% | 0.64% (inactive) | -0.17% (inactive)
6 | CCOC(=O)CN1CC23C=CC(O2)C(C(=O)Nc2ccc(OC)cc2OC)C3C1=O (stereo not given) | 99% | 99% (inactive) | 99% (inactive) | 93.7% (inactive) | 98.9% (inactive) | 5.06% (inactive) | 93.9% | 98.9% | -0.77% (inactive) | 1.83% (inactive)
7 | O=C(OCC(=O)c1cccs1)C1=COCCO1 | 89% | 102% (inactive) | 89% (inactive) | 91.6% (inactive) | 89.1% (inactive) | 1.52% (inactive) | 87.6% | 89.1% | -0.38% (inactive) | -1% (inactive)
8 | CC(=O)Nc1ccc(S(=O)(=O)N2CCN(C(C)CCc3ccccc3)CC2)cc1 (stereo not given) | 74% | 98.5% (inactive) | 74% (inactive) | 97.8% (inactive) | 96.6% (inactive) | 5.17% (inactive) | 91.4% | 96.6% | -4.8% (inactive) | -1.29% (inactive)
9 | COc1ccc(-c2nc3c(c(=O)n(C)c(=O)n3C)n2CC2CC(c3ccccc3)=NO2)cc1OC (stereo not given) | 85.5% | 85% (inactive) | 85.5% (inactive) | 63.4% (inactive) | 6.03% (active) | 1.44% (inactive) | 4.58% | 6.03% | -6.76% (inactive) | 2.22% (inactive)
10 | O=S(=O)(c1cc(Cl)ccc1Br)N1CCOCC1 | 95.5% | 108% (inactive) | 95.5% (inactive) | 103% (inactive) | 91% (inactive) | 0.56% (inactive) | 90.4% | 91% | -2.99% (inactive) | -0.17% (inactive)
11 | CC(=O)N1CCC(N(C(=O)Nc2ccc(C)c(C)c2)C2CCCC2)CC1 | 92% | 102% (inactive) | 92% (inactive) | 90.4% (inactive) | 85.6% (inactive) | -3.42% (inactive) | 89.1% | 85.6% | -1.54% (inactive) | -5.33% (inactive)
12 | Cc1ccc(S(=O)(=O)N2CCC(C(=O)NCCN3CCCCCC3)CC2)cc1 | 91% | 93.5% (inactive) | 91% (inactive) | 108% (inactive) | 103% (inactive) | 18.1% (inactive) | 84.6% | 103% | 0.13% (inactive) | 2.13% (inactive)
13 | COC(=O)c1cc(Br)c(=O)n(Cc2cccnc2)c1 | 108% | 81.5% (inactive) | 108% (inactive) | 95.9% (inactive) | 97.3% (inactive) | 17% (inactive) | 80.3% | 97.3% | -3.95% (inactive) | 0.18% (inactive)
14 | COc1ccc(CN(CC(=O)NCC2CCCO2)C(=O)CNS(=O)(=O)c2ccc(C)cc2)cc1 (stereo not given) | 107% | 102% (inactive) | 107% (inactive) | 96.3% (inactive) | 97.2% (inactive) | 2.2% (inactive) | 95% | 97.2% | -0.53% (inactive) | -6.23% (inactive)
15 | Cc1ccc(C(=O)CSc2nnc(-c3cccnc3)n2N)cc1 | 104% | 89.5% (inactive) | 104% (inactive) | 68.9% (inactive) | 28.2% (active) | -49.2% (inactive) | 77.4% | 28.2% | -0.93% (inactive) | 0.97% (inactive)
16 | COc1cc(S(=O)(=O)N2CCOCC2)ccc1NC(=O)COC(=O)c1ccccn1 | 114% | 92% (inactive) | 114% (inactive) | 85.8% (inactive) | 84.8% (inactive) | -12.8% (inactive) | 97.6% | 84.8% | -6.71% (inactive) | -0.18% (inactive)

Row | SMILES | viability [1] | Her2 level [2] | viability [3] | viability [4] | viability [5] | differential viability (reversal) ([6]; H69AR cells + 2 uM doxorubicin) | viability [6, 9] | viability [6, 10] | inhibition [7] | inhibition [8]
17 | O=C(CSc1nnc(-c2ccccc2F)o1)OCc1ccccc1 | 83.5% | 88.5% (inactive) | 83.5% (inactive) | 102% (inactive) | 102% (inactive) | 17.8% (inactive) | 84.3% | 102% | -5.68% (inactive) | 2.95% (inactive)
18 | Cc1cc(C)c2c(N)c(C(=O)N3CCN(c4ncccn4)CC3)sc2n1 | 104% | 96.5% (inactive) | 104% (inactive) | 98.2% (inactive) | 101% (inactive) | 0.855% (inactive) | 101% | 101% | -5.53% (inactive) | 0.49% (inactive)
19 | Cc1ccc(NC(=O)Nc2ccc3c(c2)N(C)C(=O)CS3)nc1 | 108% | 68.5% (inactive) | 108% (inactive) | 45.5% (inactive) | 88.3% (inactive) | -8.16% (inactive) | 96.4% | 88.3% | -3.73% (inactive) | -0.33% (inactive)
20 | COC(=O)c1cc2oc(C)cc2n1CC(=O)N(C)c1ccccc1 | 93% | 92.5% (inactive) | 93% (inactive) | 83.2% (inactive) | 95.4% (inactive) | 7.45% (inactive) | 88% | 95.4% | -1.92% (inactive) | -2.17% (inactive)
21 | COC(=O)c1ccc(-c2sc3nc(N4CCOCC4)c4c(c3c2N)CCCC4)o1 | 108% | 104% (inactive) | 108% (inactive) | 74.4% (inactive) | 91% (inactive) | -1.13% (inactive) | 92.2% | 91% | -4% (inactive) | 27.3% (inactive)
22 | Cc1cc(Nc2ccccc2N2CCOCC2)n2ncnc2n1 | 94.5% | 96% (inactive) | 94.5% (inactive) | 88% (inactive) | 97.1% (inactive) | -0.715% (inactive) | 97.8% | 97.1% | -2.43% (inactive) | 4.6% (inactive)
23 | Cc1cc2c(c(=O)n1CCc1ccccc1)C(C(C)C)C(C#N)=C(N)O2 (stereo not given) | 95% | 87% (inactive) | 95% (inactive) | 93.9% (inactive) | 83.5% (inactive) | -9.34% (inactive) | 92.8% | 83.5% | -4.87% (inactive) | 2.79% (inactive)
24 | O=c1cc(-c2ccc(Cl)cc2)[nH][nH]1 | 108% | 84% (inactive) | 108% (inactive) | 93.5% (inactive) | 91.6% (inactive) | 5.75% (inactive) | 85.9% | 91.6% | -7.84% (inactive) | 1% (inactive)
25 | Cc1ccnc(NC(=O)CCC(=O)N(CC(=O)NC2CCCCC2)c2cccc(C)c2C)c1 | 92.5% | 97.5% (inactive) | 92.5% (inactive) | 92.1% (inactive) | 86.7% (inactive) | -7.79% (inactive) | 94.5% | 86.7% | 0% (inactive) | 22.6% (inactive)
26 | CCOC(=O)c1cnn(-c2cc(C)nc3c(-c4ccccc4)c(C)nn23)c1N | 120% | 89% (inactive) | 120% (inactive) | 84.2% (inactive) | 89.4% (inactive) | 15.7% (inactive) | 73.7% | 89.4% | -3.77% (inactive) | -5.56% (inactive)
27 | Cc1ccc(S(=O)(=O)C2(C(=O)Nc3cccnc3)CC2)cc1 | 92.5% | 96% (inactive) | 92.5% (inactive) | 91.6% (inactive) | 98.4% (inactive) | 3.19% (inactive) | 95.2% | 98.4% | -1.67% (inactive) | -8.67% (inactive)
28 | Cn1nc(C(=O)NC2CCCCCC2)ccc1=O | 126% | 104% (inactive) | 126% (inactive) | 101% (inactive) | 111% (inactive) | 19.2% (inactive) | 92% | 111% | -2.6% (inactive) | -0.79% (inactive)
29 | CCCN(Cc1cc2cc(C)ccc2[nH]c1=O)C(=O)c1cccc(OC)c1 | 114% | 91% (inactive) | 114% (inactive) | 70.6% (inactive) | 81.2% (inactive) | -0.89% (inactive) | 82.1% | 81.2% | -7.07% (inactive) | -0.65% (inactive)
30 | N#CC1=C(N)S[C@H](C(=O)C23CC4CC(CC(C4)C2)C3)[C@H]1c1ccncc1 | 81% | 79% (inactive) | 81% (inactive) | 41% (inactive) | 93.7% (inactive) | 47.6% (inactive) | 46.1% | 93.7% | -2.8% (inactive) | 4.84% (inactive)
31 | Cc1nc(NS(=O)(=O)c2ccccc2)sc1NC(=O)OC(C)C | 97% | 106% (inactive) | 97% (inactive) | 90.3% (inactive) | 99.9% (inactive) | 1.17% (inactive) | 98.7% | 99.9% | -3.29% (inactive) | -12.5% (inactive)
